# ChEMBL document CHEMBL3352189 (J Med Chem, 2014)
# Calls of active or inactive are those of the source. The rule behind the calls is not given here.
# Key:
# [1] = molecular target: Sodium-dependent dopamine transporter (Homo sapiens) (UniProt Q01959); experiment: Displacement of [125I]RTI-55 from human DAT at 10 uM
# [2] = molecular target: Epidermal growth factor receptor (Homo sapiens) (UniProt P00533); experiment: Displacement of [125I]EGF from human EGFR at 10 uM
# Rattus norvegicus [3] = species: Rattus norvegicus; experiment: Displacement of [3H]idazoxan from rat Imidazole receptor 2 at 10 uM
# [4] = molecular target: D(2) dopamine receptor (Homo sapiens) (UniProt P14416); experiment: Displacement of [3H]spiperone from human dopamine D2S receptor at 10 uM
# [5] = molecular target: 5-hydroxytryptamine receptor 1A (Homo sapiens) (UniProt P08908); experiment: Displacement of [3H]8-OH-DPAT from human 5HT1A receptor at 10 uM
# Sequence of 5-hydroxytryptamine receptor 1A (Homo sapiens) (P08908 whole entry): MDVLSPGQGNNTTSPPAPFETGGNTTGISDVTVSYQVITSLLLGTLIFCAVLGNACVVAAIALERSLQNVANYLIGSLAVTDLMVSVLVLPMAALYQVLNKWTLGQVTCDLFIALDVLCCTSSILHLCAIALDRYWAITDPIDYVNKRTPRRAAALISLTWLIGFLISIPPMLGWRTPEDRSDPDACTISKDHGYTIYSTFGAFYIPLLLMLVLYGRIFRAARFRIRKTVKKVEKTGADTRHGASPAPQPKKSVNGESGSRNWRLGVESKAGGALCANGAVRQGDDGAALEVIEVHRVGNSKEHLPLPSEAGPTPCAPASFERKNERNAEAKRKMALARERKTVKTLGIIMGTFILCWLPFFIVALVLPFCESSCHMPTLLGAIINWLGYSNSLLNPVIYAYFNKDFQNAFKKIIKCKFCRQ
# Liver = experiment: Stability in mouse liver microsomes as parent compound remaining; assay type: ADME
# Procedure, shortened: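 Mouse hepatic microsomes incubated for 1 h; reported as % parent remaining.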
# [6] = Plasma concentration in C57BL/6 mouse at 5 mg/kg, ip administered as single dose measured after 20 mins by LC/MS analysis based RACE assay; assay type: ADME, organism-based; set-up: dose 5 mg/kg, route intraperitoneal
# Procedure, shortened: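 Single intraperitoneal dose of 1, 5 or 10 mg/kg given to C57BL/6 mice, 3 mice per dose and time point, with a vehicle-control cohort. Plasma was sampled at 20 and 120 min post-dose and drug level measured by LC/MS. Each time point averaged two injections (<20% difference); values are means ± standard deviation in μM.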
# [7] = molecular target: T1, Glutamate NMDA receptor (Rattus norvegicus) (UniProt P35439+Q00959+Q00960+Q00961+Q62645+Q8VHN2+Q9R1M7); experiment: Displacement of [3H]TCP from rat NMDA receptor phencyclidine binding site binding site at 10 uM; assay type: protein-complex assay
# [8] = molecular target: Alpha-2A adrenergic receptor (Homo sapiens) (UniProt P08913); experiment: Displacement of [3H]MK-912 from human adrenergic alpha2A receptor at 10 uM
# [9] = Chemical stability in presence of 5x DTT assessed as parent compound remaining incubated for 8 hrs; assay type: physicochemical; conditions: read-out: Stability
# [10] = molecular target: Cannabinoid receptor 1 (Homo sapiens) (UniProt P21554); experiment: Displacement of [3H]SR141716A from human CB1 receptor at 10 uM
# Sequence of Cannabinoid receptor 1 (Homo sapiens) (P21554 whole entry): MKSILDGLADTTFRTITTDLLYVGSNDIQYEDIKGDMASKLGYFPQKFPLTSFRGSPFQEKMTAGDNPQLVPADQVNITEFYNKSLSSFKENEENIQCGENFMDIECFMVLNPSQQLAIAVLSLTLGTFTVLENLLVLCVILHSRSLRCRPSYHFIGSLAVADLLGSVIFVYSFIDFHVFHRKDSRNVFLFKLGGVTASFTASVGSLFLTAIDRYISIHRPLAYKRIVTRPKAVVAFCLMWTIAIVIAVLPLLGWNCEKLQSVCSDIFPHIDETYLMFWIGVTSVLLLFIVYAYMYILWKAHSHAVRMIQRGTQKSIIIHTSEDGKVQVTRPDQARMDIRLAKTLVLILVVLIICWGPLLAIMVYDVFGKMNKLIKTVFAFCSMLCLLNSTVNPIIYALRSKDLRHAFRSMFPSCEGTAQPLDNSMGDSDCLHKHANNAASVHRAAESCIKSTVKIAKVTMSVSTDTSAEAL
# [11] = molecular target: Muscarinic acetylcholine receptor M3 (Homo sapiens) (UniProt P20309); experiment: Displacement of [3H]N-Methylscopolamine from human muscarinic M3 receptor at 10 uM
# [12] = molecular target: Cysteinyl leukotriene receptor 1 (Homo sapiens) (UniProt Q9Y271); experiment: Displacement of [3H]LTD4 from human CysLT1 receptor at 10 uM
# Sequence of Cysteinyl leukotriene receptor 1 (Homo sapiens) (Q9Y271 whole entry): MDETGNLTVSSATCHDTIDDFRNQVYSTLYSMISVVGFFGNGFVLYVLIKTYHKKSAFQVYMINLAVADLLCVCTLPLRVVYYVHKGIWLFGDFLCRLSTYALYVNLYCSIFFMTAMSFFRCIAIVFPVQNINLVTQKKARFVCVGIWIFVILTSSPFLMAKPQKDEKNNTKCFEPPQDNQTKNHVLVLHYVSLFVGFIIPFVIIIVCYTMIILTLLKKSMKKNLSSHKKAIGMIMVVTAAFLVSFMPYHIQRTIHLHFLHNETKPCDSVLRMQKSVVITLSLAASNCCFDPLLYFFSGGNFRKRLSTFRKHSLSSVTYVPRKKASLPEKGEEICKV
# [13] = test system: Venezuelan equine encephalitis virus; experiment: Antiviral activity against Venezuelan equine encephalitis virus TrD infected in Vero 76 cells assessed as reduction in viral titer at 1 uM by crystal violet staining based microplaque assay relative to untreated control; assay type: functional
# [14] = test system: Venezuelan equine encephalitis virus; experiment: Antiviral activity against Venezuelan equine encephalitis virus TC83 infected in Vero 76 cells assessed as reduction in virus-induced cytopathic effect after 2 days by Celltiter-Glo reagent based assay; assay type: functional, organism-based; conditions: TC83, Vero 76, 48 h
# [15] = molecular target: Adenosine receptor A1 (Homo sapiens) (UniProt P30542); experiment: Displacement of [3H]DPCPX from human adenosine A1 receptor at 10 uM
# [16] = molecular target: L-type calcium channel, benzothiazepine site (Rattus norvegicus, UniProt P22002+P27732+Q02485); experiment: Displacement of [3H]diltiazem from rat calcium channel L-Type benzothiazepine site at 10 uM; assay type: protein assay; conditions: probe [3H]diltiazem
# [17] = molecular target: Beta-1 adrenergic receptor (Homo sapiens) (UniProt P08588); experiment: Displacement of [125I]cyanopindolol from human adrenergic beta1 receptor at 10 uM
# Rattus norvegicus [18] = species: Rattus norvegicus; experiment: Displacement of [3H]GABA from rat GABA transporter at 10 uM
# [19] = molecular target: Platelet-activating factor receptor (Homo sapiens) (UniProt P25105); experiment: Displacement of [3H]PAF from human PAF receptor at 10 uM
# Sequence of Platelet-activating factor receptor (Homo sapiens) (P25105 whole entry): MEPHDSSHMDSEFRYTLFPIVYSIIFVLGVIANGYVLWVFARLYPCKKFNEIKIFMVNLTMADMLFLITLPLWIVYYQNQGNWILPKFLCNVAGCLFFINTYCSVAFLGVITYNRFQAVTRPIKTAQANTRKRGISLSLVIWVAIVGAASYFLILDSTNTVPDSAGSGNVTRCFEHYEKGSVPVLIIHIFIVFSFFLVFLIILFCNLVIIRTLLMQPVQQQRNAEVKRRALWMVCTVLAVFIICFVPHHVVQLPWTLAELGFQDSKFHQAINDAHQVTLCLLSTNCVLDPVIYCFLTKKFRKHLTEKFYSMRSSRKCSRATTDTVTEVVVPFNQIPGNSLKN
# [20] = molecular target: T1, Glutamate NMDA receptor (Rattus norvegicus); experiment: Displacement of [3H]CGP-39653 from rat NMDA receptor agonist binding site binding site at 10 uM; assay type: protein-complex assay
# Rattus norvegicus [21] = species: Rattus norvegicus; experiment: Displacement of [125I]triiodothyronine from rat thyroid hormone receptor 10 uM
# Rattus norvegicus [22] = species: Rattus norvegicus; experiment: Displacement of [3H]kainic acid from rat kainate receptor at 10 uM
# [23] = Hepatotoxicity in human Fa2N-4 cells; assay type: toxicity, cell-based; conditions: read-out: LD50 (the source's name)
# [24] = test system: Venezuelan equine encephalitis virus; experiment: Antiviral activity against Venezuelan equine encephalitis virus TrD infected in Vero 76 cells assessed as reduction in virus-induced cytopathic effect after 2 days by Celltiter-Glo reagent based assay; assay type: functional, organism-based; conditions: Vero 76, 48 h
# [25] = molecular target: Histamine H2 receptor (Homo sapiens) (UniProt P25021); experiment: Displacement of [3H]N-alpha-Methylhistamine from human histamine H3 receptor at 10 uM
# Sequence of Histamine H2 receptor (Homo sapiens) (P25021 whole entry): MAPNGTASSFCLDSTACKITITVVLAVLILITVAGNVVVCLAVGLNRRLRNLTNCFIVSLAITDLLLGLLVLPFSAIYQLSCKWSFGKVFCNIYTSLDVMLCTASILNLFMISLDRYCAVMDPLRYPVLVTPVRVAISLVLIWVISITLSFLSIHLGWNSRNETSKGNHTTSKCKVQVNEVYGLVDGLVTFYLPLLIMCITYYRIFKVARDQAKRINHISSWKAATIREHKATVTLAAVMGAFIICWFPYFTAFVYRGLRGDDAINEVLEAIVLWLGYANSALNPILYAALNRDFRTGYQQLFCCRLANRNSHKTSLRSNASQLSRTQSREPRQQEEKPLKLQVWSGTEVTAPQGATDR
# [26] = molecular target: Sodium-dependent noradrenaline transporter (Homo sapiens) (UniProt P23975); experiment: Displacement of [125I]RTI-55 from human NET at 10 uM
# Sequence of Sodium-dependent noradrenaline transporter (Homo sapiens) (P23975 whole entry): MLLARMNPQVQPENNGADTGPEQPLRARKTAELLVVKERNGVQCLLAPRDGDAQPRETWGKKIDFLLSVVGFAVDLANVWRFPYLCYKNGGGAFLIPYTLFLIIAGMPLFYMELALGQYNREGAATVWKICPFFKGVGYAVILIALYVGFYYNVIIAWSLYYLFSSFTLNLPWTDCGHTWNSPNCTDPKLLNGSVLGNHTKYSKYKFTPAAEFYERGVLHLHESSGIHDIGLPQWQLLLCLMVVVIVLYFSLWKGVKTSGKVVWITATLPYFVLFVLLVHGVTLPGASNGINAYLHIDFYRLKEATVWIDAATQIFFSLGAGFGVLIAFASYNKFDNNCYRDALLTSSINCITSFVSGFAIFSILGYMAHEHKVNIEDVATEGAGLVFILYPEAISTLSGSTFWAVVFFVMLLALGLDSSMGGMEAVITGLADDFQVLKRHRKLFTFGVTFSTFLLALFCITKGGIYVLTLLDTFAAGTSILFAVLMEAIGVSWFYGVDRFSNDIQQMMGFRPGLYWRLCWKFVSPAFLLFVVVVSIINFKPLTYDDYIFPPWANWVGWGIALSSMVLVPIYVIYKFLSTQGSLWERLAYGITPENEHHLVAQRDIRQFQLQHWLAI
# [27] = Stability in pH 7.4 PBS buffer assessed as parent compound remaining; assay type: physicochemical
# Procedure, shortened: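 Aqueous stability measured after 48 h incubation, in PBS pH 7.4 or in 1:1 PBS/acetonitrile; reported as % parent remaining.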
# Plasma = experiment: Protein binding in mouse plasma at 1 uM; assay type: ADME, cell-free
# [28] = molecular target: Alpha-1A adrenergic receptor (Rattus norvegicus) (UniProt P43140); experiment: Displacement of [3H]prazosin from rat adrenergic alpha1A receptor at 10 uM
# Sequence of Alpha-1A adrenergic receptor (Rattus norvegicus) (P43140 whole entry): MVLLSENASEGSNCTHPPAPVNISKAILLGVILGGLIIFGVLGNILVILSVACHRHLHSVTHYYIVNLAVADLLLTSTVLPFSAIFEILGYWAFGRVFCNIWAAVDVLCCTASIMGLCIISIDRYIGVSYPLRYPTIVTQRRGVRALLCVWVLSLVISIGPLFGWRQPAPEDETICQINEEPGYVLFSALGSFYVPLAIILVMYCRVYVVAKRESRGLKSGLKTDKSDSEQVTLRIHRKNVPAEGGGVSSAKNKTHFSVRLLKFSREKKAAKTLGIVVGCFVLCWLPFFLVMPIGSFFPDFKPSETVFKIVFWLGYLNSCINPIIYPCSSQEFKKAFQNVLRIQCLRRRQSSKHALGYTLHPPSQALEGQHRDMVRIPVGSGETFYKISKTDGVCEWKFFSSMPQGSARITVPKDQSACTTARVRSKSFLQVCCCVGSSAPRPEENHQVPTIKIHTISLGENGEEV
# Cricetinae = experiment: Displacement of [3H]glyburide from hamster KATP channel at 10 uM
# [29] = Drug concentration in C57BL/6 mouse brain at 1 mg/kg, ip administered as single dose measured after 120 mins by LC/MS analysis based RACE assay; assay type: ADME, organism-based; set-up: dose 1 mg/kg, route intraperitoneal; conditions: read-out: Drug uptake
# Procedure, shortened: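 Brain tissue taken at the terminal 120 min point after one intraperitoneal dose (1, 5 or 10 mg/kg) in C57BL/6 mice, 3 per group, with a vehicle cohort. Drug level measured by LC/MS, averaging two injections per sample; reported as mean ± standard deviation, μM.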
# Mus musculus = species: Mus musculus; experiment: Displacement of [3H]PDBu from mouse phorbol ester receptor at 10 uM
# [30] = molecular target: Endothelin-1 receptor (Homo sapiens) (UniProt P25101); experiment: Displacement of [125I]endothelin-1 from human ETA receptor at 10 uM
# [31] = molecular target: Muscarinic acetylcholine receptor M1 (Homo sapiens) (UniProt P11229); experiment: Displacement of [3H]N-Methylscopolamine from human muscarinic M1 receptor at 10 uM
# [32] = molecular target: GABA-A receptor; anion channel (Homo sapiens) (UniProt P14867+P47870+P18507+P28472+P48169+Q99928+Q9UN88+P34903+O00591+O14764+Q8N1C3+P18505+P78334+P47869+P31644+Q16445); experiment: Displacement of ABC from rat GABAA receptor central flunitrazepam site at 10 uM; assay type: protein-complex assay; conditions: target entry is the homologue from another species
# CYP2C9 = CYP2C9 (Homo sapiens, UniProt P11712); experiment: Inhibition of human CYP2C9 at 10 uM; assay type: ADME
# Sequence of CYP2C9 (P11712 whole entry): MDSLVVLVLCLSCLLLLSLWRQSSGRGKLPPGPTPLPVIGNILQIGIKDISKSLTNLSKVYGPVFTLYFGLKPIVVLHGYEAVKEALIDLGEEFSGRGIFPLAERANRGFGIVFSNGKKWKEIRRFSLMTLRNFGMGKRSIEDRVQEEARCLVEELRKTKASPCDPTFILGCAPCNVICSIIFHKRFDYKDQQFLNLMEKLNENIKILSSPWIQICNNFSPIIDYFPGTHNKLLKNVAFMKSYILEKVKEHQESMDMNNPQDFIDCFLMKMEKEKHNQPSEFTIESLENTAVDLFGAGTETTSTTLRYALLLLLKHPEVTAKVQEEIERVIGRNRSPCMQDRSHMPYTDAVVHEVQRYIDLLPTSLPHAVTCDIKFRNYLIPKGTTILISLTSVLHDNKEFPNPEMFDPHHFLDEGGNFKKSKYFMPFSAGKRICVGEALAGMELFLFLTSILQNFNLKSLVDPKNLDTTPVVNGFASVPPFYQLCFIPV
# [33] = molecular target: T1, Glutamate NMDA receptor (Rattus norvegicus); experiment: Displacement of [3H]MDL 105,519 from rat NMDA receptor glycine binding site binding site at 10 uM; assay type: protein-complex assay
# Sequence of Epidermal growth factor receptor (Homo sapiens) (P00533 whole entry): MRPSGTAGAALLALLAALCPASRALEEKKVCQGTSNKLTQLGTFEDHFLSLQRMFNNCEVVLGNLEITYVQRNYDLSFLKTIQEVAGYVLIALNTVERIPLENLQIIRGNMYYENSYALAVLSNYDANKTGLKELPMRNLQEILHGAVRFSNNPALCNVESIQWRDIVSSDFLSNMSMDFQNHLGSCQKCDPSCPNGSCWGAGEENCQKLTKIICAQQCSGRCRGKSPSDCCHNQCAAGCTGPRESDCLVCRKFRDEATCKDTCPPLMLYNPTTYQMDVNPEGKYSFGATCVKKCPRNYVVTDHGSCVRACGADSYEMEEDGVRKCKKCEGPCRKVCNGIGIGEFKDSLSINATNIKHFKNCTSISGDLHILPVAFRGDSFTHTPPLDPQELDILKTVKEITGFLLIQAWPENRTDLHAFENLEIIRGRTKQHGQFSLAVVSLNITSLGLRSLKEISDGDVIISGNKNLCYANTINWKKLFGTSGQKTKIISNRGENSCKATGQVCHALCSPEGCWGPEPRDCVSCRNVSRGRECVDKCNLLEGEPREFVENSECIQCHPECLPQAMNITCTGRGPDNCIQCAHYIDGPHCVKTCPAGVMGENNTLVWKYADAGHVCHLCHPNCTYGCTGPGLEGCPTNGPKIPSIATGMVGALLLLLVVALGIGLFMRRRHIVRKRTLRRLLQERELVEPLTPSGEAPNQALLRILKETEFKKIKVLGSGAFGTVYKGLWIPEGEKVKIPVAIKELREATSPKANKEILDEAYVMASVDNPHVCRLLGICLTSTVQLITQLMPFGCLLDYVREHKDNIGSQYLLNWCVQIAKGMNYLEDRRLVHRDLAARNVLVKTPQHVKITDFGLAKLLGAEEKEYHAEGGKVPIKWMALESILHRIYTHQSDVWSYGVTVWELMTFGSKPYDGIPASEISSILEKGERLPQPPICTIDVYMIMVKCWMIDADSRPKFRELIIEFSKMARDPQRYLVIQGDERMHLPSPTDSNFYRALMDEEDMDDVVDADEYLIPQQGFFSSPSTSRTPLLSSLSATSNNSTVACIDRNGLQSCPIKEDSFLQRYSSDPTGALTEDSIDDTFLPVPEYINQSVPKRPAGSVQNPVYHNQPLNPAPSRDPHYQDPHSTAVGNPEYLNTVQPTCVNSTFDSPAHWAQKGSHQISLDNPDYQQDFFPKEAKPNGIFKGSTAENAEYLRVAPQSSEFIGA
compound,measurement,setting,value
CN1CCN(C)/C(=N/c2ccc([N+](=O)[O-])cc2C(=O)Nc2ccccc2)C1,inhibition,[1],10.8%
same,inhibition,[2],-2.63%
same,inhibition,Rattus norvegicus [3],14.4%
same,inhibition,[4],9.08%
same,inhibition,[5],2.12%
same,Stability,Liver,42.9%
same,concentration at 20 min,[6],1450 nM
same,inhibition,[7],9.28%
same,inhibition,[8],-0.5%
same,remaining at 8 h,[9],99%
same,inhibition,[10],-2.06%
same,inhibition,[11],3%
same,inhibition,[12],10.9%
same,inhibition,[13],Active
same,EC50,[14],30 nM
same,inhibition,[15],20.4%
same,inhibition at 10 µM,[16],7.06%
same,inhibition,[17],3.56%
same,inhibition,Rattus norvegicus [18],0.42%
same,inhibition,[19],7.04%
same,inhibition,[20],-2.6%
same,inhibition,Rattus norvegicus [21],1.61%
same,inhibition,Rattus norvegicus [22],22.3%
same,CC50,[23],> 250000 nM
same,EC50,[24],40 nM
same,inhibition,[25],15.8%
same,inhibition,[26],91.1%
same,Stability,[27],82.9%
same,PPB,Plasma,85%
same,inhibition,[28],4.41%
same,inhibition,Cricetinae,4.77%
same,concentration at 2 h,[29],190 nM
same,inhibition,Mus musculus,0%
same,inhibition,[30],7.78%
same,inhibition,[31],0.73%
same,inhibition,[32],15.2%
same,inhibition at 10 µM,CYP2C9,7%
same,inhibition,[33],12.9%
